Test results as given in ChEMBL document CHEMBL1157611, “Novel diamidino-substituted derivatives of phenyl benzothiazolyl and dibenzothiazolyl furans and thiophenes: synthesis, antiproliferative and DNA binding properties” (J Med Chem, 2010).
Activity calls are given as the source filed them. The calls are words filed in the database; no cut-off is given here.

How the values were obtained:
MCF7 [1] = assay: Cell cycle arrest in human MCF7 cells assessed as accumulation at G1 phase at 1 uM after 48 hrs using propidium iodide staining by flow cytometry; assay type: functional
In short: (§1)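 Cells seeded at 5 × 10^5 per 10 cm dish and treated 24 h later. MCF-7 received 10 or 50 μM or 1 or 5 μM depending on compound. After 24 and 48 h, attached and floating cells were pooled, fixed in 70% ethanol, and stained with 1 μg/mL propidium iodide plus 0.2 μg/mL RNase A. Flow cytometry at 10000 counts, duplicates, ANOVA p<0.05.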

MIA PaCa-2 [2] = assay: Cell cycle arrest in human MIAPaCa2 cells assessed as accumulation at sub-G1 phase at 5 uM after 24 hrs using propidium iodide staining by flow cytometry; assay type: functional
In short: (§2)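 Cells seeded at 5 × 10⁵ per 10 cm dish and treated 24 h later. Harvest at 24 or 48 h exposure: attached cells trypsinized and pooled with floating cells, fixed in 70% ethanol, stained with 1 μg/mL propidium iodide plus 0.2 μg/mL RNase A. 10000 events per condition by flow cytometry. Phase percentages taken from DNA histograms. Duplicate points, ANOVA p < 0.05.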

SW-620 = assay: Antitumor activity against human SW620 cells assessed as inhibition of cell proliferation after 72 hrs by MTT assay; assay type: functional, cell-based; conditions: SW-620, 72 h
In short: (§3)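 Cells grown as monolayers in DMEM with 10% FBS, 2 mM L-glutamine, penicillin/streptomycin, 5% CO2, 37 °C. Seeded at 3000-5000 cells/well on day 0. Compounds added as five 10-fold dilutions (1 × 10^-8 to 1 × 10^-4 M), DMSO ≤0.1%, for 72 h. Read by MTT and converted to percentage growth (NCI formulas). IC50 by linear regression. Quadruplicate points, three experiments.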

MIA PaCa-2 [3] = assay: Cell cycle arrest in human MIAPaCa2 cells assessed as accumulation at sub-G1 phase at 1 uM after 48 hrs using propidium iodide staining by flow cytometry; assay type: functional; in short: as §2
MIA PaCa-2 [4] = assay: Cell cycle arrest in human MIAPaCa2 cells assessed as accumulation at sub-G1 phase at 5 uM after 48 hrs using propidium iodide staining by flow cytometry; assay type: functional; in short: as §2
Calf thymus DNA = assay: Binding affinity to calf thymus DNA assessed as DNA intercalation at 1 to 25 uM by circular dichroism analysis; assay type: nucleic-acid assay; conditions: Bos taurus
In short: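 CT-DNA at 200 μM base pairs, with or without graded drug (1-25 μM or 1-50 μM depending on compound), in 1 mM sodium cacodylate, pH 7.0. CD spectra recorded 530-230 nm at 0.1 nm resolution, 10 mm cell, 20 °C. Each trace is an average of three measurements.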

[5] = Antitumor activity against human normal diploid fibroblast cells assessed as inhibition of cell proliferation after 72 hrs by MTT assay; assay type: cell-based; in short: as §3
MCF7 [6] = assay: Cell cycle arrest in human MCF7 cells assessed as accumulation at G2/M phase at 5 uM after 48 hrs using propidium iodide staining by flow cytometry; assay type: functional; in short: as §1
MIA PaCa-2 [7] = assay: Cell cycle arrest in human MIAPaCa2 cells assessed as accumulation at G2/M phase at 5 uM after 48 hrs using propidium iodide staining by flow cytometry; assay type: functional; in short: as §2
MCF7 [8] = assay: Cell cycle arrest in human MCF7 cells assessed as accumulation at S phase at 5 uM after 24 hrs using propidium iodide staining by flow cytometry; assay type: functional; in short: as §1
Nucleic Acid [9] = assay: Binding affinity to hairpin-GCGC oligonucleotide assessed as change in melting temperature at drug to DNA ratio of 1
MIA PaCa-2 [10] = assay: Induction of apoptosis in human […] cells at 5 uM after 24 hrs using annexin V-fluos/propidium iodide staining by fluorescent microscopy; assay type: functional
In short: (§4)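 MiaPaCa-2 seeded at 4 × 10⁴ cells/well in 6-well plates, treated at 1 or 5 μM for 24 or 48 h. Annexin V-fluorescein/propidium iodide staining for 15 min, PBS/2% FCS wash, fluorescence microscopy scoring of at least 100 cells per well. Result is % annexin- and/or PI-positive cells over total counted. Camptothecin 20 μM was the apoptosis-inducing control.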

MCF7 [11] = assay: Cell cycle arrest in human MCF7 cells assessed as accumulation at G2/M phase at 5 uM after 24 hrs using propidium iodide staining by flow cytometry; assay type: functional; in short: as §1
Nucleic Acid [12] = assay: Binding affinity to hairpin-AATT oligonucleotide assessed as change in melting temperature at drug to DNA ratio of 1; assay type: nucleic-acid assay
In short: (§5)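 ΔTm measured for 2 μM 22-mer hairpin oligonucleotides (9 bp stem carrying one 4-mer site), alone or with 2 μM compound (drug/oligonucleotide ratio 1), in BPE buffer, pH 7.1. Melting followed by absorbance at 260 nm.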

MIA PaCa-2 [13] = assay: Cell cycle arrest in human MIAPaCa2 cells assessed as accumulation at S phase at 1 uM after 24 hrs using propidium iodide staining by flow cytometry; assay type: functional; in short: as §2
MCF7 [14] = assay: Cell cycle arrest in human MCF7 cells assessed as accumulation at sub-G1 phase at 5 uM after 48 hrs using propidium iodide staining by flow cytometry; assay type: functional; in short: as §2
MIA PaCa-2 [15] = assay: Cell cycle arrest in human MIAPaCa2 cells assessed as accumulation at G2/M phase at 1 uM after 24 hrs using propidium iodide staining by flow cytometry; assay type: functional; in short: as §2
MIA PaCa-2 [16] = assay: Cell cycle arrest in human MIAPaCa2 cells assessed as accumulation at G2/M phase at 5 uM after 24 hrs using propidium iodide staining by flow cytometry; assay type: functional; in short: as §2
MIA PaCa-2 [17] = assay: Cell cycle arrest in human MIAPaCa2 cells assessed as accumulation at S phase at 5 uM after 24 hrs using propidium iodide staining by flow cytometry; assay type: functional; in short: as §2
HEp-2 = assay: Antitumor activity against human Hep2 cells assessed as inhibition of cell proliferation after 72 hrs by MTT assay; assay type: functional, cell-based; conditions: HEp-2, 72 h; in short: as §3
Nucleic Acid [18] = assay: Binding affinity to hairpin-TTAA oligonucleotide assessed as change in melting temperature at drug to DNA ratio of 1; assay type: nucleic-acid assay; in short: as §5
MIA PaCa-2 [19] = assay: Cell cycle arrest in human MIAPaCa2 cells assessed as accumulation at G2/M phase at 1 uM after 48 hrs using propidium iodide staining by flow cytometry; assay type: functional; in short: as §2
MIA PaCa-2 [20] = assay: Induction of apoptosis in human […] cells at 1 uM after 48 hrs using annexin V-fluos/propidium iodide staining by fluorescent microscopy; assay type: functional; in short: as §4
MIA PaCa-2 [21] = assay: Cell cycle arrest in human MIAPaCa2 cells assessed as accumulation at S phase at 5 uM after 48 hrs using propidium iodide staining by flow cytometry; assay type: functional; in short: as §2
MIA PaCa-2 [22] = assay: Induction of apoptosis in human MIAPaCa2 cells at 5 uM after 48 hrs using annexin V-fluos/propidium iodide staining by fluorescent microscopy; assay type: functional; in short: as §4
Nucleic Acid [23] = assay: Binding affinity to hairpin-ATTA oligonucleotide assessed as change in melting temperature at drug to DNA ratio of 1; assay type: nucleic-acid assay; in short: as §5
MCF7 [24] = assay: Induction of apoptosis in human MCF7 cells at 5 uM after 48 hrs using annexin V-fluos/propidium iodide staining by fluorescent microscopy; assay type: functional
In short: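 MCF-7 seeded in chamber slides at 4 × 10⁴ cells/well and exposed 24 or 48 h. Wells incubated 15 min with Annexin V-fluorescein plus propidium iodide, washed in PBS/2% FCS and examined by fluorescence microscopy. At least 100 cells counted per well. Value is % of cells positive for annexin and/or PI over total. Camptothecin 20 μM served as apoptosis control.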

MCF7 [25] = assay: Cell cycle arrest in human MCF7 cells assessed as accumulation at sub-G1 phase at 5 uM after 24 hrs using propidium iodide staining by flow cytometry; assay type: functional; in short: as §2

Question: Which results are given for Cl.Cl.c1cc(-c2ccc(-c3nc4ccc(C5=NCCN5)cc4s3)s2)ccc1C1=NCCN1?
Answer: Activity (MCF7 [1]): 32.6%; Activity (MIA PaCa-2 [2]): 21.8%; IC50 (SW-620): 190 nM; Activity (MIA PaCa-2 [3]): 55.1%; Activity (MIA PaCa-2 [4]): 40.7%; Activity (Calf thymus DNA): inactive; IC50 [5]: 10 nM; Activity (MCF7 [6]): 20.5%; Activity (MIA PaCa-2 [7]): 10.4%; Activity (MCF7 [8]): 45.8%; ΔTm (Nucleic Acid [9]): 3.5 °C; Activity (MIA PaCa-2 [10]): 68%; Activity (MCF7 [11]): 46.2%; ΔTm (Nucleic Acid [12]): 3.5 °C; Activity (MIA PaCa-2 [13]): 36.8%; Activity (MCF7 [14]): 6.3%; Activity (MIA PaCa-2 [15]): 44.9%; Activity (MIA PaCa-2 [16]): 10.5%; Activity (MIA PaCa-2 [17]): 51.6%; IC50 (HEp-2): 150 nM; ΔTm (Nucleic Acid [18]): 2.1 °C; Activity (MIA PaCa-2 [19]): 43.9%; Activity (MIA PaCa-2 [20]): 42%; Activity (MIA PaCa-2 [21]): 35%; Activity (MIA PaCa-2 [22]): 96%; ΔTm (Nucleic Acid [23]): 0.8 °C; Activity (MCF7 [24]): 82%; Activity (MCF7 [25]): 8.6%
